In ChEMBL document CHEMBL1158343, “Synthesis, antimicrobial and antiviral evaluation of substituted imidazole derivatives” (Eur J Med Chem, 2009) one finds MBC, MIC and MFC data, which are given here for 10 molecules.

What all share (format): functional
One assay deals with Staphylococcus aureus. The experiment in a line: Antimicrobial activity against Staphylococcus aureus after 24 hrs by tube dilution method. The procedure, abridged:
(§1)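 Tube dilution in DMSO (stock 100 mg/ml) with serial dilutions; incubation 37 °C for 48 h for C. albicans (other organisms' times truncated in text). MIC read as lowest concentration inhibiting visible growth. Norfloxacin (bacteria) and fluconazole (fungi) as reference drugs.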

Another assay deals with Bacillus subtilis. Description: Antimicrobial activity against Bacillus subtilis after 24 hrs by tube dilution method. The procedure, abridged: as §1
The next assay deals with Escherichia coli. The experiment in a line: Antimicrobial activity against Escherichia coli after 24 hrs by tube dilution method. A digest of the protocol:
as §1

A further assay deals with Aspergillus niger. The experiment in a line: Antimicrobial activity against Aspergillus niger after 7 days by tube dilution method. The following applies: 168 h. A digest of the protocol: as §1
The test system of a further assay is Candida albicans. Description: Antimicrobial activity against Candida albicans after 48 hrs by tube dilution method. A digest of the protocol:
as §1

≈ marks a conversion by molar mass, not a printed value.

Take `c1ccc(-c2ncc[nH]2)cc1` [2-PHENYLIMIDAZOLE]: the MBC against Staphylococcus aureus, with Bacillus subtilis and against Escherichia coli was 43 µM (≈ 6.2 µg/mL) in each case. For the same molecule, the MIC (in general, the smallest concentration in the dilution series that meets the test's criterion for growth inhibition) in the assay on Staphylococcus aureus stood at 5 µM (≈ 0.721 µg/mL); in the assay on Bacillus subtilis, 5 µM (≈ 0.721 µg/mL); in the assay with Escherichia coli it was 5 µM (≈ 0.721 µg/mL); in the assay on Aspergillus niger it was 86 µM (≈ 12.4 µg/mL); with Candida albicans it was 43 µM (≈ 6.2 µg/mL). The MFC (commonly the lowest tested concentration that kills the fungus rather than only halting it) against Aspergillus niger came out at 694 µM (≈ 100 µg/mL); in the assay on Candida albicans, 347 µM (≈ 50 µg/mL).
With `Clc1ccccc1-c1ncc[nH]1`, the MBC against Staphylococcus aureus, against Bacillus subtilis and with Escherichia coli was 561 µM (≈ 100 µg/mL) throughout. For the same molecule, the MIC against Staphylococcus aureus was found to be 35 µM (≈ 6.25 µg/mL); in the assay with Bacillus subtilis it was 702 µM (≈ 125 µg/mL); against Escherichia coli, 702 µM (≈ 125 µg/mL); with Aspergillus niger it was 35 µM (≈ 6.25 µg/mL); against Candida albicans, 702 µM (≈ 125 µg/mL). In addition, the MFC with Aspergillus niger turned out to be 280 µM (≈ 50 µg/mL); with Candida albicans it was 561 µM (≈ 100 µg/mL).
With `Clc1cccc(-c2ncc[nH]2)c1`, the minimum bactericidal concentration (MBC) (as a rule, the smallest concentration meeting the test's criterion for killing) stood at 35 µM (≈ 6.25 µg/mL) in the assay on Staphylococcus aureus, 140 µM (≈ 25 µg/mL) against Bacillus subtilis and 561 µM (≈ 100 µg/mL) with Escherichia coli. The MIC in the assay with Staphylococcus aureus is 4 µM (≈ 0.714 µg/mL); against Bacillus subtilis, 17 µM (≈ 3.04 µg/mL); with Escherichia coli, 702 µM (≈ 125 µg/mL); against Aspergillus niger, 35 µM (≈ 6.25 µg/mL); against Candida albicans, 35 µM (≈ 6.25 µg/mL). For the same molecule, the MFC with Aspergillus niger and in the assay on Candida albicans was 280 µM (≈ 50 µg/mL) in each case.
Turning to `Clc1ccc(-c2ncc[nH]2)cc1`, the MBC in the assay on Staphylococcus aureus is 35 µM (≈ 6.25 µg/mL); in the assay on Bacillus subtilis, 702 µM (≈ 125 µg/mL); against Escherichia coli, 702 µM (≈ 125 µg/mL). Also, the MIC against Staphylococcus aureus was found to be 4 µM (≈ 0.714 µg/mL); in the assay on Bacillus subtilis it was 8 µM (≈ 1.43 µg/mL); in the assay with Escherichia coli, 8 µM (≈ 1.43 µg/mL); with Aspergillus niger, 702 µM (≈ 125 µg/mL); in the assay on Candida albicans, 35 µM (≈ 6.25 µg/mL). For the same molecule, the MFC is 561 µM (≈ 100 µg/mL) in the assay with Aspergillus niger and 280 µM (≈ 50 µg/mL) in the assay with Candida albicans.
Consider `Brc1ccc(-c2ncc[nH]2)cc1`, for which the MBC against Staphylococcus aureus, against Bacillus subtilis and in the assay on Escherichia coli was 28 µM (≈ 6.25 µg/mL) throughout. The MIC against Staphylococcus aureus was found to be 3 µM (≈ 0.669 µg/mL); against Bacillus subtilis, 3 µM (≈ 0.669 µg/mL); against Escherichia coli it was 3 µM (≈ 0.669 µg/mL); in the assay with Aspergillus niger, 14 µM (≈ 3.12 µg/mL); against Candida albicans, 28 µM (≈ 6.25 µg/mL). Besides, the values for the MFC with Aspergillus niger and in the assay with Candida albicans were 112 µM (≈ 25 µg/mL) and 224 µM (≈ 50 µg/mL), respectively.
For the molecule `CCn1cc(C(=O)O)c(=O)c2cc(F)c(N3CCNCC3)cc21` [NORFLOXACIN], the MBC with Staphylococcus aureus, against Bacillus subtilis and against Escherichia coli was 19 µM (≈ 6.07 µg/mL) each time. In addition, the MIC against Staphylococcus aureus, with Bacillus subtilis and in the assay with Escherichia coli was 2 µM (≈ 0.639 µg/mL) in each case.
`Cc1cccc(-c2ncc[nH]2)c1C`: the MBC with Staphylococcus aureus, against Bacillus subtilis and against Escherichia coli was 36 µM (≈ 6.2 µg/mL) in each case. The MIC against Staphylococcus aureus came to 4 µM (≈ 0.689 µg/mL); with Bacillus subtilis, 4 µM (≈ 0.689 µg/mL); in the assay on Escherichia coli, 4 µM (≈ 0.689 µg/mL); in the assay on Aspergillus niger it was 17 µM (≈ 2.93 µg/mL); in the assay on Candida albicans it was 72 µM (≈ 12.4 µg/mL). Also, the MFC was 144 µM (≈ 24.8 µg/mL) against Aspergillus niger and 289 µM (≈ 49.8 µg/mL) against Candida albicans.
With `O=[N+]([O-])c1ccccc1-c1ncc[nH]1`, the MBC in the assay with Staphylococcus aureus, in the assay with Bacillus subtilis and in the assay on Escherichia coli was 33 µM (≈ 6.24 µg/mL) throughout. The MIC with Staphylococcus aureus was determined as 4 µM (≈ 0.757 µg/mL); against Bacillus subtilis, 4 µM (≈ 0.757 µg/mL); against Escherichia coli, 4 µM (≈ 0.757 µg/mL); against Aspergillus niger it was 33 µM (≈ 6.24 µg/mL); in the assay on Candida albicans it was 33 µM (≈ 6.24 µg/mL). For the same molecule, the minimum fungicidal concentration (MFC) against Aspergillus niger and in the assay with Candida albicans was 264 µM (≈ 49.9 µg/mL) throughout.
With `COc1ccc(-c2ncc[nH]2)cc1`, the MBC with Staphylococcus aureus was 32 µM (≈ 5.57 µg/mL); against Bacillus subtilis it was 32 µM (≈ 5.57 µg/mL); in the assay with Escherichia coli, 263 µM (≈ 45.8 µg/mL). Also, the MIC in the assay with Staphylococcus aureus was determined as 4 µM (≈ 0.697 µg/mL); in the assay on Bacillus subtilis, 4 µM (≈ 0.697 µg/mL); in the assay on Escherichia coli, 32 µM (≈ 5.57 µg/mL); with Aspergillus niger it was 65 µM (≈ 11.3 µg/mL); against Candida albicans, 65 µM (≈ 11.3 µg/mL). Moreover, the MFC against Aspergillus niger and in the assay on Candida albicans was 526 µM (≈ 91.6 µg/mL) each time.
In the assay on Aspergillus niger, `OC(Cn1cncn1)(Cn1cncn1)c1ccc(F)cc1F` [FLUCONAZOLE] displayed an MFC of 40 µM (≈ 12.3 µg/mL) and an MIC of 1 µM (≈ 0.306 µg/mL). Further, in the assay on Candida albicans, the MFC turned out to be 40 µM (≈ 12.3 µg/mL) and the MIC was found to be 1 µM (≈ 0.306 µg/mL).
